Laboratory results taken from ChEMBL document CHEMBL1275473, “Activities of ceftobiprole, linezolid, vancomycin, and daptomycin against community-associated and hospital-associated methicillin-resistant Staphylococcus aureus” (2008).
In brackets after ≈: the same amount, converted by molar mass.

Experiments:
Assay type in all cases: functional
Staphylococcus aureus [1] = assay: Antimicrobial activity against community-acquired methicillin-resistant Staphylococcus aureus by broth microdilution method
How it was run: (§1)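 Broth microdilution in duplicate per CLSI guidelines on clinical CA-/HA-MRSA isolates (100 each, Detroit Medical Center). Mueller-Hinton broth with 25 mg/liter calcium and 12.5 mg/liter magnesium; for daptomycin, 50 mg/liter calcium and 12.5 mg/liter magnesium.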

Staphylococcus aureus [2] = assay: Antimicrobial activity against hospital-acquired methicillin-resistant Staphylococcus aureus by broth microdilution method; how it was run: as §1
Staphylococcus aureus [3] = assay: Bactericidal activity against community-acquired methicillin-resistant Staphylococcus aureus selected at 4 times MIC after 24 hrs by time kill analysis
How it was run: (§2)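 Time-kill in triplicate on four randomly selected isolates per group. Start inoculum ~10^6 CFU/ml, drug at 4× MIC; serum arm has 50% human serum. Sampled over 0–24 h, diluted in cold 0.9% NaCl, spiral-plated; detection limit 2 log10 CFU/ml. Bactericidal means ≥3-log10 reduction. T99.9 by linear regression or visual inspection.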

Staphylococcus aureus [4] = assay: Bactericidal activity against hospital-acquired methicillin-resistant Staphylococcus aureus selected at 4 times MIC after 24 hrs by time kill analysis; how it was run: as §2
Staphylococcus aureus [5] = assay: Bactericidal activity against hospital-acquired methicillin-resistant Staphylococcus aureus by broth microdilution method; settings: for MBC: Staphylococcus aureus
How it was run: (§3)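 MBC read after CLSI broth microdilution in duplicate. Mueller-Hinton broth with 25 mg/liter calcium and 12.5 mg/liter magnesium; for daptomycin, 50 mg/liter calcium. 5-μl aliquots from clear wells were plated onto tryptic soy agar.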

Staphylococcus aureus [6] = assay: Bactericidal activity against community-acquired methicillin-resistant Staphylococcus aureus by broth microdilution method; settings: for MBC: Staphylococcus aureus; how it was run: as §3
Staphylococcus aureus [7] = assay: Bactericidal activity against hospital-acquired methicillin-resistant Staphylococcus aureus selected at MIC after 24 hrs by time kill analysis
How it was run: (§4)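 Time-kill at 0.5× or 1× MIC, alone and combined with tobramycin. Start inoculum ~10^6 CFU/ml, triplicate, sampled over 0–24 h and spiral-plated; detection limit 2 log10 CFU/ml. Bactericidal means ≥3-log10 CFU/ml reduction. Synergy means ≥2-log10 more killing at 24 h than the best single drug.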

Staphylococcus aureus [8] = assay: Bactericidal activity against hospital-acquired methicillin-resistant Staphylococcus aureus selected at 0.5 times MIC after 24 hrs by time kill analysis; how it was run: as §4
Staphylococcus aureus [9] = assay: Bactericidal activity against community-acquired methicillin-resistant Staphylococcus aureus selected at MIC after 24 hrs by time kill analysis; how it was run: as §4
Staphylococcus aureus [10] = assay: Bactericidal activity against community-acquired methicillin-resistant Staphylococcus aureus selected at 0.5 times MIC after 24 hrs by time kill analysis; how it was run: as §4
Staphylococcus aureus [11] = assay: Antimicrobial activity against community-acquired methicillin-resistant Staphylococcus aureus by broth microdilution method in presence of 50% human serum
How it was run: (§5)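 Broth microdilution per CLSI, in duplicate, with 50% human serum added. Mueller-Hinton broth with 50 mg/liter calcium and 12.5 mg/liter magnesium. Run on 20 randomly chosen isolates, 10 CA-MRSA and 10 HA-MRSA.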

Staphylococcus aureus [12] = assay: Antimicrobial activity against hospital-acquired methicillin-resistant Staphylococcus aureus by broth microdilution method in presence of 50% human serum; how it was run: as §5
Staphylococcus aureus [13] = assay: Bactericidal activity against community-acquired methicillin-resistant Staphylococcus aureus selected at 4 times MIC after 24 hrs by time kill analysis in presence of 50% human serum; how it was run: as §2
Staphylococcus aureus [14] = assay: Bactericidal activity against hospital-acquired methicillin-resistant Staphylococcus aureus selected at 4 times MIC after 24 hrs by time kill analysis in presence of 50% human serum; how it was run: as §2
Staphylococcus aureus [15] = assay: Bactericidal activity against hospital-acquired methicillin-resistant Staphylococcus aureus by broth microdilution method in presence of 50% human serum
How it was run: (§6)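 MBC with 50% human serum on 10 CA-MRSA and 10 HA-MRSA isolates. Mueller-Hinton broth with 50 mg/liter calcium and 12.5 mg/liter magnesium. Aliquots from clear wells were plated onto tryptic soy agar.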

Staphylococcus aureus [16] = assay: Bactericidal activity against community-acquired methicillin-resistant Staphylococcus aureus by broth microdilution method in presence of 50% human serum; how it was run: as §6

Structure (SMILES)	MIC50 (Staphylococcus aureus [1]) [µg/mL]	MIC90 (Staphylococcus aureus [1]) [µg/mL]	MIC50 (Staphylococcus aureus [2]) [µg/mL]	MIC90 (Staphylococcus aureus [2]) [µg/mL]	T99.9% (Staphylococcus aureus [3]) [h]	T99.9% (Staphylococcus aureus [4]) [h]	MBC50 (Staphylococcus aureus [5]) [µg/mL]	MBC90 (Staphylococcus aureus [5]) [µg/mL]	MBC (Staphylococcus aureus [5]) [µg/mL]	MBC50 (Staphylococcus aureus [6]) [µg/mL]	MBC90 (Staphylococcus aureus [6]) [µg/mL]	MBC (Staphylococcus aureus [6]) [µg/mL]	also measured
CN[C@H](CC(C)C)C(=O)N[C@H]1C(=O)N[C@@H](CC(N)=O)C(=O)N[C@H]2C(=O)N[C@H]3C(=O)N[C@H](C(=O)N[C@H](C(=O)O)c4cc(O)cc(O)c4-c4cc3ccc4O)[C@H](O)c3ccc(c(Cl)c3)Oc3cc2cc(c3O[C@@H]2O[C@H](CO)[C@@H](O)[C@H](O)[C@H]2O[C@H]2C[C@](C)(N)[C@H](O)[C@H](C)O2)Oc2ccc(cc2Cl)[C@H]1O [VANCOMYCIN]	1 (≈ 0.69 µM)	1 (≈ 0.69 µM)	1 (≈ 0.69 µM)	2 (≈ 1.38 µM)	8.6	8.6	1 (≈ 0.69 µM)	2 (≈ 1.38 µM)	0.5 (≈ 0.345 µM)	1 (≈ 0.69 µM)	2 (≈ 1.38 µM)	0.5 (≈ 0.345 µM)	–
CC(=O)NC[C@H]1CN(c2ccc(N3CCOCC3)c(F)c2)C(=O)O1 [LINEZOLID]	2 (≈ 5.93 µM)	4 (≈ 11.9 µM)	2 (≈ 5.93 µM)	4 (≈ 11.9 µM)	–	–	16 (≈ 47.4 µM)	64 (≈ 190 µM)	1 (≈ 2.96 µM)	8 (≈ 23.7 µM)	32 (≈ 94.9 µM)	2 (≈ 5.93 µM)	–
Nc1nc(/C(=N/O)C(=O)N[C@@H]2C(=O)N3C(C(=O)O)=C(/C=C4\CCN([C@@H]5CCNC5)C4=O)CS[C@H]23)ns1 [CEFTOBIPROLE]	1 (≈ 1.87 µM)	2 (≈ 3.74 µM)	1 (≈ 1.87 µM)	2 (≈ 3.74 µM)	8	11.8	2 (≈ 3.74 µM)	4 (≈ 7.48 µM)	0.5 (≈ 0.935 µM)	2 (≈ 3.74 µM)	4 (≈ 7.48 µM)	0.5 (≈ 0.935 µM)	T99.9% (Staphylococcus aureus [7]): 8.6 h; T99.9% (Staphylococcus aureus [8]): 14.2 h; T99.9% (Staphylococcus aureus [9]): 8.6 h; T99.9% (Staphylococcus aureus [10]): 14.2 h
CCCCCCCCCC(=O)N[C@@H](Cc1c[nH]c2ccccc12)C(=O)N[C@H](CC(N)=O)C(=O)N[C@@H](CC(=O)O)C(=O)N[C@@H]1C(=O)NCC(=O)N[C@@H](CCCN)C(=O)N[C@@H](CC(=O)O)C(=O)N[C@H](C)C(=O)N[C@@H](CC(=O)O)C(=O)NCC(=O)N[C@H](CO)C(=O)N[C@@H]([C@H](C)CC(=O)O)C(=O)N[C@@H](CC(=O)c2ccccc2N)C(=O)O[C@@H]1C	0.25 (≈ 0.154 µM)	0.5 (≈ 0.309 µM)	0.25 (≈ 0.154 µM)	0.5 (≈ 0.309 µM)	1.6	1.6	0.25 (≈ 0.154 µM)	1 (≈ 0.617 µM)	0.125 (≈ 0.0771 µM)	0.25 (≈ 0.154 µM)	0.5 (≈ 0.309 µM)	0.125 (≈ 0.0771 µM)	MIC50 (Staphylococcus aureus [11]): 1 µg/mL; MIC90 (Staphylococcus aureus [11]): 1 µg/mL; MIC50 (Staphylococcus aureus [12]): 0.5 µg/mL; MIC90 (Staphylococcus aureus [12]): 1 µg/mL; T99.9% (Staphylococcus aureus [13]): 2.2 h; T99.9% (Staphylococcus aureus [14]): 2.1 h; MBC50 (Staphylococcus aureus [15]): 1 µg/mL; MBC90 (Staphylococcus aureus [15]): 1 µg/mL; MBC (Staphylococcus aureus [15]; Staphylococcus aureus): 0.5 µg/mL; MBC50 (Staphylococcus aureus [16]): 1 µg/mL; MBC90 (Staphylococcus aureus [16]): 1 µg/mL; MBC (Staphylococcus aureus [16]; Staphylococcus aureus): 0.5 µg/mL
